According to ChEMBL document CHEMBL1134597, “Identification of alkylidene hydrazides as glucagon receptor antagonists” (J Med Chem, 2001):

Target: Glucagon receptor (Rattus norvegicus, UniProt P30082)
Test: Binding affinity towards rat Glucagon Receptor
In short: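 Plasma membranes prepared from livers of male Wistar rats (2 μg protein) incubated with ~50 000 CPM 125I-glucagon in 50 mM HEPES, 5 mM EGTA, 5 mM MgCl2, 0.005% tween-20, pH 7.4. Samples diluted in DMSO. Nonspecific binding defined with excess unlabeled glucagon; 2 h at 30 °C; vacuum filtration, gamma counting; curve fitting gave IC50.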

Glucagon receptor (Rattus norvegicus, UniProt P30082), sequence (P30082 whole entry): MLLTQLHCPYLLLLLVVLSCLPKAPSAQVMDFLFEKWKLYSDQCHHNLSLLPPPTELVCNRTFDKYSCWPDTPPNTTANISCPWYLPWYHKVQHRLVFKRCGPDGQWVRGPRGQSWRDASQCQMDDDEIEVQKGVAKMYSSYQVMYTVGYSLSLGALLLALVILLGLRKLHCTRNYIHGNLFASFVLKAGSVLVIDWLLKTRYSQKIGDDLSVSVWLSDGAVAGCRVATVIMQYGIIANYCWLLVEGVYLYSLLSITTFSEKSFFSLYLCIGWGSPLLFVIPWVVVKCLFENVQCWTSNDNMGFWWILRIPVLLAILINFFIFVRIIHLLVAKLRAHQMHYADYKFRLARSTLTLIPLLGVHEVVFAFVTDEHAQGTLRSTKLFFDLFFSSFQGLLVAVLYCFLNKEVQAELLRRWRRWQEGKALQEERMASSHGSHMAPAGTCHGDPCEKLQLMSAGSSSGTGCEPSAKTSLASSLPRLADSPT

IC50	Compound
0.027 µM	O=C(N/N=C/c1ccc(O)c2ccccc12)c1ccc(O)c(Cl)c1

Target: T1, Glucagon receptor (Homo sapiens, UniProt P47871)
Test: Binding affinity towards human Glucagon Receptor by the displacement of [125I]-glucagon
In short: (§1)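 Competition binding of [125I]glucagon (~25 000 cpm) to plasma membranes (~0.5 μg) from BHK cells transfected with cloned human glucagon receptor; 25 mM HEPES pH 7.4, 0.1% BSA; run in duplicate, 1 h at 37 °C. Bound and free separated by vacuum filtration on GF/C filters, then scintillation counting; IC50 determined.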

T1 sequence (P47871 whole entry): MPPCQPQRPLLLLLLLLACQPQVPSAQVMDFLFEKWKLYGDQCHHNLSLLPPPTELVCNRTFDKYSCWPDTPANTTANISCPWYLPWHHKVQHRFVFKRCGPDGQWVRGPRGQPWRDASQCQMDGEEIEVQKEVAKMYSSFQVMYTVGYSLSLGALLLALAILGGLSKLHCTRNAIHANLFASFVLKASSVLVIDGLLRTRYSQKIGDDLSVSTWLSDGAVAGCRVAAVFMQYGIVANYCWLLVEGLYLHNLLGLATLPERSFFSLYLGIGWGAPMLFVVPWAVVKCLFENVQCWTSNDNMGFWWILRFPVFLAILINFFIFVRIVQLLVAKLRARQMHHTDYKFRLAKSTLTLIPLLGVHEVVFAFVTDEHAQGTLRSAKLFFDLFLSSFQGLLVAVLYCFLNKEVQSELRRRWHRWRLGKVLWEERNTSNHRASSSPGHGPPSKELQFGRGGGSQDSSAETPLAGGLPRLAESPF

IC50	Compound
0.2 µM	O=C(N/N=C/c1ccc(O)c2ccccc12)c1ccc(O)c(Cl)c1

Target: T1, Glucagon receptor
Test: Binding affinity for human Glucagon Receptor
In short: as §1

Compound	IC50
O=C(N/N=C/c1ccc(O)c2ccccc12)c1ccc2[nH]ccc2c1	> 100 µM
O=C(N/N=C/c1ccc(O)c2ccccc12)c1ccc(O)c(CN2CCOCC2)c1	> 100 µM
O=C(N/N=C/c1ccc(O)c2ccccc12)c1ccc(O)c(F)c1	0.39 µM
Nc1cc(C(=O)N/N=C/c2ccc(O)c3ccccc23)ccc1O	2 µM
COc1cc(/C=N/NC(=O)c2cccc3ccccc23)ccc1O	> 100 µM
O=C(N/N=C/c1ccc(O)c2ccccc12)c1ccc(O)cc1O	28 µM
O=C(N/N=C/c1ccc(O)c2ccccc12)c1cc2cc(O)ccc2[nH]1	> 100 µM
COc1cc(C(=O)N/N=C/c2[nH]cnc2C)ccc1O	> 100 µM
COc1cccc(C(=O)N/N=C/c2ccc(OC)c3ccccc23)c1	> 100 µM
COc1cc(C(=O)N/N=C/c2ccc(/C=C/c3ccccc3)cc2)ccc1O	> 100 µM
Nc1ccc(C(=O)N/N=C/c2ccc(O)c3ccccc23)cc1	> 100 µM
O=C(NNCc1cccc2ccccc12)c1ccc(O)cc1	> 100 µM
COc1cc(C(=O)N/N=C/c2cnc(O)nc2O)ccc1O	> 100 µM
O=C(N/N=C/c1ccc(O)c2ccccc12)c1cc(Cl)c(O)c(Cl)c1	34 µM
O=C(N/N=C/c1ccc(O)c2ccccc12)c1ccc(O)cc1	1.2 µM
O=C(O)c1ccc(C(=O)N/N=C/c2ccc(O)c3ccccc23)cc1	> 100 µM
O=C(N/N=C/c1ccc(O)c2ccccc12)c1ccc(O)nc1	> 100 µM
O=C(N/N=C/c1ccc(O)c2ccccc12)c1ccc2nccnc2c1	> 100 µM
COc1cc(C(=O)N/N=C(\C)c2cccc3ccccc23)ccc1O	> 100 µM
O=C(N/N=C/c1cccc2ccccc12)c1ccc(O)cc1	1.8 µM

Other lines, results leading:

IC50	Compound
> 100 µM	COc1cc(C(=O)N/N=C/c2ccc(O)cc2)ccc1O
> 100 µM	COc1ccc(/C=N/NC(=O)c2ccc(O)c(OC)c2)cc1O
12 µM	COc1cc(C(=O)N/N=C/c2ccc(-c3ccc(C)c(Cl)c3)o2)ccc1O
43 µM	COc1cc(C(=O)N/N=C/c2ccc(OC(F)(F)F)cc2)ccc1O
29 µM	COc1cc(C(=O)N/N=C/c2ccc(C(C)(C)C)cc2)ccc1O
23 µM	COc1cc(C(=O)N/N=C/c2c[nH]c3ccccc23)ccc1O
4.9 µM	COc1ccc(/C=N/NC(=O)c2ccc(O)cc2)c2ccccc12
3.4 µM	O=C(N/N=C/c1ccc(O)c2ccccc12)c1ccc(O)c(O)c1
2.9 µM	COc1cc(C(=O)N/N=C/c2ccc(OC)c3ccccc23)ccc1O
26 µM	COc1cc(C(=O)N/N=C/c2ccc(-c3ccccc3)cc2)ccc1O
0.83 µM	O=C(N/N=C/c1ccc(O)c2ccccc12)c1ccc(O)c(Br)c1
8.1 µM	COc1cc(C(=O)N/N=C/c2ccc(N(C)C)c3ccccc23)ccc1O
10 µM	COc1cc(C(=O)N/N=C/c2ccnc3ccccc23)ccc1O
4.8 µM	COc1cc(C(=O)N/N=C/c2cccc3ccccc23)ccc1O
6.3 µM	CCn1c2ccccc2c2cc(/C=N/NC(=O)c3ccc(O)c(OC)c3)ccc21
0.72 µM	COc1cc(C(=O)N/N=C/c2ccc(O)c3ccccc23)ccc1O
4.9 µM	COc1cc(C(=O)N/N=C/c2cccc(Oc3cccc(C(F)(F)F)c3)c2)ccc1O
43 µM	COc1cc(C(=O)N/N=C/c2ccc(C(C)C)cc2)ccc1O
> 100 µM	COc1ccc(/C=N/NC(=O)c2ccc(O)c(OC)c2)cc1
60 µM	COc1cc(C(=O)N/N=C/c2ccc(O)c3ccccc23)cc(Cl)c1O

System: not listed separately
Test: pA2 value for the compound was calculated
In short: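 BHK cells expressing cloned human glucagon receptor (10^6/mL) in HEPES pH 7.4 buffer with 0.1 mM IBMX and 0.2% BSA. Cells pretreated 10 min at 37 °C with several antagonist concentrations, then challenged with increasing glucagon for 20 min. cAMP measured by RIA; pA2 obtained by Schild analysis of rightward-shifted glucagon concentration-response curves.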

Compound	pA2
O=C(N/N=C/c1ccc(O)c2ccccc12)c1ccc(O)c(Cl)c1	6.99
